ChEMBL document CHEMBL1124468, “N-(fluoroethyl)(imidazolylphenyl)formamidines. The issue of the active species of mifentidine” (J Med Chem, 1989)

Tests used:
[1] = Dissociation constant for formamidine ring; format: physicochemical
How it was run: (§1)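 Macroscopic ionization constants (pKa) by potentiometric titration of compound dissolved in previously boiled distilled water with 2 mL methanol; titrated with 0.1 N KOH in 0.1-equivalent additions, pH read at equilibrium after each addition.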

[2] = Dissociation constant for imidazole ring; format: physicochemical; how it was run: as §1
[3] = Percent of monocationic species at a pH of 6.5 was determined
How it was run: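 Monocationic percentage at pH 6.5 computed with the Henderson-Hasselbach equation from pKa values measured by potentiometric titration with 0.1 N KOH in water containing a little methanol.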

[4] = target: Histamine H2 receptor (Cavia porcellus) (UniProt P47747); test: Antagonist activity against histamine H2 receptor was evaluated in guinea pig atria; value ranges from (3.8-119)x10E-9; format: functional
Chain of Histamine H2 receptor (Cavia porcellus) (P47747 whole entry): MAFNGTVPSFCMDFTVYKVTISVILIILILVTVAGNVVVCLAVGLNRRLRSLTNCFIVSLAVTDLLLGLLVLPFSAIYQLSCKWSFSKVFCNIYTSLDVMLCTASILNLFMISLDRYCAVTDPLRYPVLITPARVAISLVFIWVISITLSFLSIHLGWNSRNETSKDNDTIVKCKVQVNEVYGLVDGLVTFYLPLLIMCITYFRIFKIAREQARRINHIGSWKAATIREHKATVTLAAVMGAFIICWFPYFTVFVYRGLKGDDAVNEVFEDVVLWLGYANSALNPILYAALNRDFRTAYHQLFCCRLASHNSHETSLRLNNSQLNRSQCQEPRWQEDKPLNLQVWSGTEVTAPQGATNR
How it was run: (§2)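 Spontaneously beating atria from male Dunkin-Hartley guinea pigs (400–500 g) in oxygenated (O2/CO2 95:5) McEwen's solution, pH 6.5, 32 °C; rate recorded by instantaneous rate meter. Cumulative histamine up to maximal chronotropic response; antagonist equilibrated 60 min. K_B = [B]/(DR − 1), DR being histamine dose ratios at half-maximal response with and without several antagonist concentrations; multiple-regression evaluation.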

[5] = target: Histamine H2 receptor (Cavia porcellus) (UniProt P47747); test: Antagonist activity against histamine H2 receptor was evaluated in guinea pig atria; value ranges from (40.2-93.3) x10E-9; format: functional; how it was run: as §2
[6] = target: Histamine H2 receptor (Cavia porcellus) (UniProt P47747); test: Antagonist activity against histamine H2 receptor was evaluated in guinea pig atria; value ranges from (3.6-16.1)x10E-9; format: functional; how it was run: as §2
[7] = Dissociation constant for imidazole ring; ND means not determined because of product insolubility; format: physicochemical; how it was run: as §1

Compound	pKa [1]	pKa [2]	Monocation species [3] [%]	Kb [4] [nM]	Kb [5] [nM]	Kb [6] [nM]	pKa [7]
FC(F)C/N=C/Nc1ccc(-c2c[nH]cn2)cc1	6.6	4.54	54.64	21	–	–	–
FCC/N=C/Nc1ccc(-c2c[nH]cn2)cc1	8.12	5.55	87.56	–	61	–	–
FC(F)(F)C/N=C/Nc1ccc(-c2c[nH]cn2)cc1	6.14	4.45	29.5	–	–	7.6	–
CC/N=C/Nc1ccc(-c2c[nH]cn2)cc1	8.65	5.57	88.78	–	–	–	–
N#C/N=C/Nc1ccc(-c2c[nH]cn2)cc1	< 1	–	–	–	–	–	Insoluble
